From ChEMBL document CHEMBL1165950, “Design and synthesis of new potent anticancer pyrazoles with high FLT3 kinase inhibitory selectivity” (Bioorg Med Chem, 2010)

What was measured:
Type in all cases: functional
TK-10 = assay: Cytotoxicity against human TK10 cells assessed as cell growth at 10 uM; conditions: read-out: Activity
Method in brief: (§1)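 NCI-60 screen: cells grown in RPMI 1640 with 5% FBS and 2 mM L-glutamine, plated at 5000–40,000 cells/well according to doubling time, and preincubated 24 h at 37 °C, 5% CO2. The single 10 µM dose (DMSO stock) was added, then incubated 48 h. Cells were TCA-fixed and stained with 0.4% SRB, read at 515 nm, and growth % calculated against time-zero and control plates.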

PC-3 = assay: Cytotoxicity against human PC3 cells assessed as cell growth at 10 uM; conditions: read-out: Activity; method in brief: as §1
[1] = Cytotoxicity against human […] cells assessed as cell growth at 0.001 uM after 48 hrs by sulforhodamine B assay; conditions: read-out: Activity
SF-295 [2] = assay: Cytotoxicity against human SF295 cells assessed as cell growth at 1 uM after 48 hrs by sulforhodamine B assay; conditions: SF-295, 48 h, read-out: Activity
HCC 2998 = assay: Cytotoxicity against human HCC2998 cells assessed as cell growth at 0.01 uM after 48 hrs by sulforhodamine B assay; conditions: HCC 2998, 48 h, read-out: Activity
SNB-75 = assay: Cytotoxicity against human SNB75 cells assessed as cell growth at 0.01 uM after 48 hrs by sulforhodamine B assay; conditions: SNB-75, 48 h, read-out: Activity
RXF 393 = assay: Cytotoxicity against human RXF393 cells assessed as cell growth at 0.01 uM after 48 hrs by sulforhodamine B assay; conditions: RXF 393, 48 h, read-out: Activity
UO-31 = assay: Cytotoxicity against human UO31 cells assessed as cell growth at 0.01 uM after 48 hrs by sulforhodamine B assay; conditions: UO-31, 48 h, read-out: Activity
SF-268 [3] = assay: Cytotoxicity against human SF268 cells assessed as cell growth at 0.001 uM after 48 hrs by sulforhodamine B assay; conditions: SF-268, 48 h, read-out: Activity
U-251 = assay: Cytotoxicity against human U251 cells assessed as cell growth at 0.001 uM after 48 hrs by sulforhodamine B assay; conditions: U-251, 48 h, read-out: Activity
SK-MEL-5 = assay: Cytotoxicity against human SK-MEL-5 cells assessed as cell growth at 0.001 uM after 48 hrs by sulforhodamine B assay; conditions: SK-MEL-5, 48 h, read-out: Activity
NCI-H460 = assay: Growth inhibition of human NCI-H460 cells after 48 hrs by sulforhodamine B assay; conditions: NCI-H460, 48 h
Method in brief: (§2)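 NCI 60-cell screen, five-dose mode. Cells grown in RPMI 1640 with 5% FBS and 2 mM L-glutamine and plated at 5000-40,000 cells/well according to doubling time. After 24 h preincubation, a Tz plate was TCA-fixed. Five concentrations (10-fold or 1/2 log dilutions) were applied for 48 h at 37 °C. SRB staining read at 515 nm. IC50 taken from [(Ti-Tz)/(C-Tz)]×100 = 50.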

SF-295 [4] = assay: Growth inhibition of human SF295 cells after 48 hrs by sulforhodamine B assay; conditions: SF-295, 48 h; method in brief: as §2
SK-MEL-2 [5] = assay: Growth inhibition of human SK-MEL-2 cells after 48 hrs by sulforhodamine B assay; conditions: SK-MEL-2, 48 h; method in brief: as §2
UACC-62 = assay: Growth inhibition of human UACC62 cells after 48 hrs by sulforhodamine B assay; conditions: UACC-62, 48 h; method in brief: as §2
BT-549 = assay: Cytotoxicity against human BT549 cells assessed as cell growth at 0.01 uM after 48 hrs by sulforhodamine B assay; conditions: BT-549, 48 h, read-out: Activity
Method in brief: (§3)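 NCI-60 five-dose screen. Cells were grown in RPMI 1640 with 5% FBS and 2 mM L-glutamine, plated at 5000–40,000 cells/well and preincubated for 24 h. Time-zero plates were TCA-fixed. DMSO-solubilized drug was added at five concentrations (10-fold or ½-log serial dilutions) for 48 h at 37 °C, 5% CO2. Cells were TCA-fixed, stained with 0.4% SRB and read at 515 nm. Percent growth used time-zero, control and test absorbances.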

NCI-H23 = assay: Cytotoxicity against human NCI-H23 cells assessed as cell growth at 100 nM after 48 hrs by sulforhodamine B assay; conditions: NCI-H23, 48 h, read-out: Activity
NCI/ADR-RES = assay: Cytotoxicity against human NCI/ADR-RES cells assessed as cell growth at 1 uM after 48 hrs by sulforhodamine B assay; conditions: read-out: Activity
SK-OV-3 = assay: Cytotoxicity against human SKOV3 cells assessed as cell growth at 1 uM after 48 hrs by sulforhodamine B assay; conditions: SK-OV-3, 48 h, read-out: Activity
ACHN [6] = assay: Cytotoxicity against human ACHN cells assessed as cell growth at 1 uM after 48 hrs by sulforhodamine B assay; conditions: read-out: Activity; method in brief: as §3
SN12C = assay: Cytotoxicity against human SN12C cells assessed as cell growth at 1 uM after 48 hrs by sulforhodamine B assay; conditions: read-out: Activity
HCT-116 [7] = assay: Cytotoxicity against human HCT116 cells assessed as cell growth at 10 uM; conditions: read-out: Activity
Method in brief: (§4)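 Single-dose NCI-60 screen at 10 µM. Cells were grown in RPMI 1640 with 5% FBS and 2 mM L-glutamine, then treated for 48 h at 37 °C. Protein was measured by SRB staining with absorbance at 515 nm. Percentage growth was recorded, and inhibition percentage was calculated as 100 minus growth percentage.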

HCT-15 = assay: Cytotoxicity against human HCT15 cells assessed as cell growth at 10 uM; conditions: read-out: Activity; method in brief: as §4
COLO 205 = assay: Cytotoxicity against human COLO205 cells assessed as cell growth at 10 uM after 48 hrs by sulforhodamine B assay; conditions: COLO 205, 48 h, read-out: Activity
HCT-116 [8] = assay: Cytotoxicity against human HCT116 cells assessed as cell growth at 10 uM after 48 hrs by sulforhodamine B assay; conditions: HCT-116, 48 h, read-out: Activity
SF-268 [9] = assay: Cytotoxicity against human SF268 cells assessed as cell growth at 10 uM after 48 hrs by sulforhodamine B assay; conditions: SF-268, 48 h, read-out: Activity
SNB-19 = assay: Cytotoxicity against human SNB19 cells assessed as cell growth at 10 uM after 48 hrs by sulforhodamine B assay; conditions: SNB-19, 48 h, read-out: Activity
SK-MEL-2 [10] = assay: Cytotoxicity against human SK-MEL-2 cells assessed as cell growth at 10 uM after 48 hrs by sulforhodamine B assay; conditions: SK-MEL-2, 48 h, read-out: Activity
UACC-257 = assay: Cytotoxicity against human UACC257 cells assessed as cell growth at 10 uM after 48 hrs by sulforhodamine B assay; conditions: UACC-257, 48 h, read-out: Activity
ACHN [11] = assay: Cytotoxicity against human ACHN cells assessed as cell growth at 10 uM after 48 hrs by sulforhodamine B assay; conditions: read-out: Activity; method in brief: as §3
[12] = read-out: LC50 (the source's name)

Cc1cc(O)cc(-c2nn(CC#N)cc2-c2ccnc(-c3ccc(Oc4ccccc4)cc3)c2)c1
growth at 10 µM (TK-10): 47.2%
growth at 10 µM (PC-3): 66.4%
growth at 0.001 µM [1]: 97%
growth at 1 µM (SF-295 [2]): 30%
growth at 0.01 µM (HCC 2998): 89%
growth at 0.01 µM (SNB-75): 79%
growth at 0.01 µM (RXF 393): 90%
growth at 0.01 µM (UO-31): 85%
growth at 0.001 µM (SF-268 [3]): 88%
growth at 0.001 µM (U-251): 97%
growth at 0.001 µM (SK-MEL-5): 93%
GI50 (NCI-H460): 1.87 µM
TGI (NCI-H460): 3.58 µM
CC50 (NCI-H460; [12]): 6.85 µM
GI50 (SF-295 [4]): 4.42 µM
TGI (SF-295 [4]): 21.2 µM
CC50 (SF-295 [4]; [12]): 75.2 µM
GI50 (SK-MEL-2 [5]): 3.44 µM
TGI (SK-MEL-2 [5]): 11.7 µM
CC50 (SK-MEL-2 [5]; [12]): 44.2 µM
GI50 (UACC-62): 4.67 µM
TGI (UACC-62): 18.1 µM
CC50 (UACC-62; [12]): 44.4 µM
growth at 0.01 µM (BT-549): 91%
growth at 0.1 µM (NCI-H23): 96%
growth at 1 µM (NCI/ADR-RES): -50%
growth at 1 µM (SK-OV-3): 63%
growth at 1 µM (ACHN [6]): -4%
growth at 1 µM (SN12C): -57%
growth at 10 µM (HCT-116 [7]): 25.7%
growth at 10 µM (HCT-15): 4.26%
growth at 10 µM (COLO 205): -96%
growth at 10 µM (HCT-116 [8]): -97%
growth at 10 µM (SF-268 [9]): -95%
growth at 10 µM (SNB-19): -93%
growth at 10 µM (SK-MEL-2 [10]): -81%
growth at 10 µM (UACC-257): -93%
growth at 10 µM (ACHN [11]): -91%
